Source: ChEMBL document CHEMBL1157671, “Synthesis and biological evaluation of trifluralin analogues as antileishmanial agents” (Bioorg Med Chem, 2010)

Columns and labels:
[1] = Cytotoxicity against human RBC assessed as hemolysis at 100 uM after 1 hr by microplate reader method; type: cell-based, Erythrocyte; conditions: red blood cells (RBC), read-out: Activity
How it was run: (§1)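 Washed RBCs from EDTA blood of healthy donors mixed 1:1 with compound in PBS (100 to 6.25 μM), 1 h at 37 °C, then centrifuged. Supernatant absorbance at 550 nm, reference 620 nm; % hemolysis = (A − A0)/(Amax − A0) × 100, PBS background, water as 100%. Triplicates.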

Leishmania infantum [2] = experiment: Antileishmanial activity against Leishmania infantum A1 amastigotes infected in human THP1 cells assessed as reduction in intracellular parasite load after 48 hrs by Giemsa staining; type: functional, organism-based; conditions: A1, THP-1, 48 h
How it was run: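 THP-1 differentiated with 1 μM retinoic acid for 72 h, then infected overnight with L. infantum promastigotes at 8:1 parasite/cell, 37 °C/5% CO2. Free parasites removed over Histopaque 1077; cells at 4 × 10^5/mL exposed to compound 48 h at 37 °C/5% CO2. Infected cells counted microscopically after Giemsa staining; IC50 ± σ by sigmoidal regression, three independent experiments.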

[3] = Cytotoxicity against human RBC assessed as hemolysis after 1 hr by microplate reader method; type: cell-based, Erythrocyte; conditions: red blood cells (RBC); how it was run: as §1
[4] = Ratio of miltefosine HC50 to compound HC50 for human RBC; type: cell-based, Erythrocyte; conditions: red blood cells (RBC), read-out: Ratio IC50
[5] = Aqueous solubility in water by UV spectrophotometry; conditions: buffer
[6] = Cytotoxicity against human THP1 cells after 48 hrs by propidium iodide and SYBR14 satining-base flow cytometry; type: cell-based; conditions: THP-1 cells
How it was run: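 THP-1 cells at 1×10^6 cells/mL treated with compound (50 to 1.56 μM); stained with 12 μM PI and 100 nM SYBR-14 and live/dead ratio read by flow cytometry (488 nm laser; 545 and 645 nm emission). Incubation time given as 72 h in methods, 48 h in figure legend. Triplicates; CC50 derived from dose–response.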

Leishmania infantum [7] = experiment: Ratio of miltefosine IC50 to compound IC50 for Leishmania infantum A1 amastigotes infected in human THP1 cells; type: functional, THP-1
Leishmania donovani = experiment: Antileishmanial activity against Leishmania donovani MHOM/IN/80/DD8/LEM 703 promastigotes after 72 hrs by propidium iodide and SYBR14 satining-base flow cytometry; type: functional, organism-based; conditions: MHOM/IN/80/DD8/LEM 703, 72 h
How it was run: (§2)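 Promastigotes grown in RPMI 1640 with 10% FCS, L-glutamine and antibiotics at 26 °C; seeded at 1×10^6 cells/mL with compound (DMSO/ethanol 50:50 stock, 2-fold dilutions 100 to 0.8 μM in medium) at 26 °C for 72 h. Stained with 12 μM PI and 100 nM SYBR-14 in HEPES-buffered saline with 10% BSA; live/dead read by flow cytometry. IC50 ± σ by sigmoidal regression, three independent experiments.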

Leishmania infantum [8] = experiment: Antileishmanial activity against Leishmania infantum MHOM/TN/80/IPT1/LEM 235 promastigotes after 72 hrs by propidium iodide and SYBR14 satining-base flow cytometry; type: functional, organism-based; conditions: MHOM/TN/80/IPT1/LEM 235, 72 h; how it was run: as §2

IC50 (Leishmania infantum [2]) | solubility [5] | IC50 (Leishmania donovani) | IC50 (Leishmania infantum [8]) | SMILES | hemolysis at 1 h, 100 µM [1] | HC50 at 1 h [3] | selectivity ratio [4] | CC50 at 48 h [6] | Ratio IC50 (Leishmania infantum [7])
7.3 µM | 4.6 ppm | > 100 µM | > 100 µM | CN(C)c1c([N+](=O)[O-])cc(C(F)(F)F)cc1[N+](=O)[O-] | 0% | > 100 µM | 2 | > 50 µM | –
0.5 µM | 18.6 ppm | > 100 µM | > 100 µM | O=[N+]([O-])c1cc(C(F)(F)F)cc([N+](=O)[O-])c1N1CCOCC1 | 0.3% | > 100 µM | 2 | > 50 µM | 5
> 50 µM | 0.8 ppm | – | – | O=[N+]([O-])c1cc(C(F)(F)F)cc([N+](=O)[O-])c1N1CCCCC1 | 1.2% | > 100 µM | 2 | > 50 µM | –
> 50 µM | 157.4 ppm | > 100 µM | > 100 µM | CCN(CCO)c1c([N+](=O)[O-])cc(C(F)(F)F)cc1[N+](=O)[O-] | 0.4% | > 100 µM | 2 | > 50 µM | –
9.1 µM | 0.1 ppm | – | – | O=[N+]([O-])c1cc(C(F)(F)F)cc([N+](=O)[O-])c1NC1CCCCC1 | 1.1% | > 100 µM | 2 | > 50 µM | –

The remaining lines, values behind:

SMILES | IC50 (Leishmania infantum [2]) | solubility [5] | IC50 (Leishmania donovani) | IC50 (Leishmania infantum [8]) | hemolysis at 1 h, 100 µM [1] | HC50 at 1 h [3] | selectivity ratio [4] | CC50 at 48 h [6] | Ratio IC50 (Leishmania infantum [7])
O=[N+]([O-])c1cc(C(F)(F)F)cc([N+](=O)[O-])c1Nc1cccc(O)c1 | 2.2 µM | 9.5 ppm | – | – | 1.4% | > 100 µM | 2 | 35 µM | –
O=[N+]([O-])c1cc(C(F)(F)F)cc([N+](=O)[O-])c1Nc1ccccc1O | 1.1 µM | 20 ppm | – | – | 1.2% | > 100 µM | 2 | > 50 µM | 2.5
CCCCCN(CCO)c1c([N+](=O)[O-])cc(C(F)(F)F)cc1[N+](=O)[O-] | > 50 µM | 6 ppm | – | – | 0.8% | > 100 µM | 2 | > 50 µM | –
CCCCCCN(CCO)c1c([N+](=O)[O-])cc(C(F)(F)F)cc1[N+](=O)[O-] | > 50 µM | 5.7 ppm | – | – | 0.7% | > 100 µM | 2 | 10 µM | –
CCCN(CCO)c1c([N+](=O)[O-])cc(C(F)(F)F)cc1[N+](=O)[O-] | > 50 µM | 72.3 ppm | > 100 µM | > 100 µM | 0.2% | > 100 µM | 2 | > 50 µM | –
CCCCN(CCO)c1c([N+](=O)[O-])cc(C(F)(F)F)cc1[N+](=O)[O-] | 1.2 µM | 22.6 ppm | > 100 µM | > 100 µM | 0.5% | > 100 µM | 2 | > 50 µM | 2.5
O=[N+]([O-])c1cc(C(F)(F)F)cc([N+](=O)[O-])c1Nc1ccc(O)cc1 | 1.8 µM | 11.4 ppm | 0.6 µM | 2.2 µM | 1.4% | > 100 µM | 2 | 40 µM | –
CCCCCCCCCCCCCCCCOP(=O)([O-])OCC[N+](C)(C)C [MILTEFOSINE] | 2.7 µM | – | – | – | – | 38.3 µM | – | 28.6 µM | –
CCCN(CCC)c1c([N+](=O)[O-])cc(C(F)(F)F)cc1[N+](=O)[O-] [TRIFLURALIN] | > 50 µM | 0.5 ppm | > 100 µM | > 100 µM | 1.3% | > 100 µM | 2 | > 50 µM | –
